TRPC4 agonist: activators of mouse TRPC4 channel | HEK293 TRPC4beta/mu-opioid, Fluo4 calcium fluorescence; hits give high values | AID 2237 | Q9QUQ5 | B-score at 10 µM | actives 0.49% (n = 310,000);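 active = B-score above 5 SD of library B-scores, and initial fluorescence ratio not above library mean plus 5 SD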;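 also: positive B-score marks a calcium rise read as TRPC4 activation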
Target sequence (Q9QUQ5 whole entry, looked up): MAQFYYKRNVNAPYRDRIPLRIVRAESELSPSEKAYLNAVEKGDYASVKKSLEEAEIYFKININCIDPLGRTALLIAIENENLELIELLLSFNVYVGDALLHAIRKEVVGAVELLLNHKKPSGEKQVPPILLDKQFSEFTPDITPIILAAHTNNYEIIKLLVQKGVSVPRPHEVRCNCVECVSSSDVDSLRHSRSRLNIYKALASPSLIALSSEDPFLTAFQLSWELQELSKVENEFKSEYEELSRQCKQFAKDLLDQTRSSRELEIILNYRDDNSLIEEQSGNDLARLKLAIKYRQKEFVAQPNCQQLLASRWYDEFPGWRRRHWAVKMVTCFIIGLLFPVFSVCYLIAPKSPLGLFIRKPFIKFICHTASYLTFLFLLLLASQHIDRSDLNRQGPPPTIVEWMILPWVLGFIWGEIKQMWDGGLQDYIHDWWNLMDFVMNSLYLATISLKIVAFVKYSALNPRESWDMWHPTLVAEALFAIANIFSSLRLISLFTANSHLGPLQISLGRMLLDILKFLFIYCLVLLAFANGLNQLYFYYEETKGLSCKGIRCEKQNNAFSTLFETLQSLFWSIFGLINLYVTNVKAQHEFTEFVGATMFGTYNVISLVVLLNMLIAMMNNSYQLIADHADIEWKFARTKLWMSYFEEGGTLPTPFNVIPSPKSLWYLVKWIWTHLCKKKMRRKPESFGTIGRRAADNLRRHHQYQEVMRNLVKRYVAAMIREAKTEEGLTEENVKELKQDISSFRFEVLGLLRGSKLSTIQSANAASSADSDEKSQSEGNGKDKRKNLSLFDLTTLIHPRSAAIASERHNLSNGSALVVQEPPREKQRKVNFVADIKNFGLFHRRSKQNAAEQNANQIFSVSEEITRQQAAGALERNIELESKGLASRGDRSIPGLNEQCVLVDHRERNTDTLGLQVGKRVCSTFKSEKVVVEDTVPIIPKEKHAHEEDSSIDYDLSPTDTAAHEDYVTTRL
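Assay system: HEK293 cells stably co-expressing mouse TRPC4beta and mu-opioid receptor / Timing: Fluo4 dye loading 45 min at room temperature, 110 s recording / Signal: Fluo4 calcium-sensitive dye fluorescence, kinetic, 1 Hz baseline / Read-out: integrated baseline-normalised fluorescence ratio, converted to per-well B score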
TRPC6 act: activators of mouse TRPC6 channel. Q61143. HEK293-TRPC6 membrane potential dye fluorescence; hits give high values. B-score at 10 µM. actives 0.13% (n = 310,000). AID 2550;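 active = B-score of the integrated fluorescence ratio above library mean plus 3 SD, and starting fluorescence ratio within library mean plus 5 SD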;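 also: higher score means more depolarization so channel activation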
TRPC6 inhibitor: blocks the mouse TRPC6 cation channel. Q61143. HEK293-TRPC6, membrane potential dye, ACh-evoked depolarization; hits give low values. B-score at 10 µM. actives 1.1% (n = 310,000). AID 2553;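 active = B-score under library mean minus 3 SD, initial fluorescence not abnormally high, positive integrated signal ratio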;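 also: B-score derived from integrated fluorescence ratio over the kinetic read; more negative B-score means stronger inhibition of depolarization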
TRPC4 PAM: allosterically enhances the mouse TRPC4 cation channel; B-score at 10 µM; actives 0.42% (n = 310,000); HEK293 TRPC4beta/mu-opioid, DAMGO EC20, Fluo-4 Ca2+ flux; hits give high values; Q9QUQ5;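 active = B-score of calcium response area above 5 SD of library B-scores, with initial fluorescence ratio within 5 SD of library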;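 also: B-score of integrated fluorescence ratio over time as area under calcium response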
TRPC4 block: blocks the mouse TRPC4 cation channel | Q9QUQ5 | HEK293 TRPC4beta/mu-opioid, DAMGO-evoked Fluo4 calcium flux; hits give low values | B-score at 10 µM | actives 0.39% (n = 300,000) | AID 2247;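 active = B-score over 3 SD under the library average, no early fluorescence shift, positive overall ratio signal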
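Signal: kinetic Fluo4 fluorescence imaging of calcium influx. Material: stable TRPC4beta/mu-opioid receptor HEK293 cells. Probe or stimulus: DAMGO in two steps, submaximal then maximal.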
TRPC4 spec 2: second check of whether TRPC6 inhibitors also affect mouse TRPC4. shares compounds with TRPC6 inhibitor. HEK293 TRPC4/MOR, membrane potential dye fluorescence; channel activated by saturating DAMGO dose. inhibition, % at 10 µM. actives 42% (n = 920);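 active = compounds whose fluorescence signal differed from control wells by over 3 SD, either direction, in both duplicate plates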
TRPC4 spec: tests whether TRPC6 inhibitors also affect mouse TRPC4 | shares compounds with TRPC6 inhibitor | HEK293 TRPC4/mu-opioid, membrane potential fluorescence | activity change, negative = inhibition, % at 10 µM | actives 61% (n = 920);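 active = rise or fall in signal beyond 3 SD of buffer-only wells in both replicate plates, either sign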;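 also: integrated kinetic ratio of fluorescence range over baseline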
HEK293 MPD ctr 2-1: second check of TRPC6 inhibitor effects in parental HEK293 cells. shares compounds with TRPC6 inhibitor. parental HEK293 membrane potential dye fluorescence; maximal acetylcholine challenge after compound addition. signal change vs control, % at 10 µM. actives 31% (n = 920);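 active = membrane potential signal moving either way by over 3 SD of the maximum-effect control, in both duplicate plates, meaning non-specific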
HEK293 MPD ctr-1: parental HEK293 nonspecific activity of TRPC6 inhibitors | shares compounds with TRPC6 inhibitor | parental HEK293 membrane potential dye fluorescence | membrane potential signal change, % at 10 µM | actives 60% (n = 920) | AID 2780;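 active = membrane potential signal shifting up or down by more than 3 SD of buffer-only wells, on both duplicate plates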
HEK293 MPD ctr-2: counter-screen for TRPC6 modulators: effect in parental HEK293 cells; membrane potential dye fluorescence; actives 51% (n = 2,400); AID 488924; shares compounds with TRPC6 inhibitor; membrane potential signal change, % at 10 µM;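 active = membrane potential signal moves up or down beyond 5 SD from buffer-only wells, on both duplicate plates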
HEK293 MPD ctr 2-2: parental HEK293 nonspecific activity of TRPC6 modulators, second screen; shares compounds with TRPC6 inhibitor; membrane potential dye fluorescence; after compound, maximal acetylcholine stimulation; inhibition, % at 10 µM; actives 14% (n = 2,400); AID 488926;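 active = membrane potential signal drops by more than 5 SD from the mean control signal, in both duplicate plates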;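 also: plate controls were acetylcholine ECmax control wells for no effect and buffer only wells for full effect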
TRPC4 ctr mod: selectivity of TRPC6 modulators against mouse TRPC4. shares compounds with TRPC6 inhibitor. HEK293 TRPC4/mu-opioid, membrane potential fluorescence. percent change from control (negative = decrease, positive = increase), % at 10 µM. actives 69% (n = 2,400);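 active = membrane potential signal moved up or down beyond 5 SD of buffer control wells, in both duplicate plates, actives on both sides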;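 also: plate controls were assay buffer wells for no effect and DAMGO maximal-effect wells for full effect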
TRPC4/MOR inh 2: second selectivity test of TRPC6 modulators against mouse TRPC4. AID 488928. actives 55% (n = 2,400). shares compounds with TRPC6 inhibitor. HEK293 TRPC4/mu-opioid, membrane potential dye fluorescence; stimulated with maximal-effect DAMGO. inhibition, % at 10 µM;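 active = drop in membrane potential signal beyond 5 SD of the control wells in both duplicate plates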;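 also: TRPC4 counter screen for TRPC6 hits run under conditions tuned for TRPC6 not TRPC4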
TRPC6 block conf: confirmation of mouse TRPC6 inhibitors | shares compounds with TRPC6 inhibitor | HEK293-TRPC6, membrane potential dye, ACh-evoked depolarization | inhibition, % at 10 µM | actives 43% (n = 3,300);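 active = fluorescence ratio falls more than 5 SD below the full-stimulation control mean, in both duplicate runs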;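 also: integrated fluorescence ratio of peak minus minimum over baseline after agonist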
TRPC6 act conf: confirmation of mouse TRPC6 activators; shares compounds with TRPC6 inhibitor; HEK293-TRPC6 membrane potential dye fluorescence, FDSS; activation, % at 10 µM; actives 11% (n = 2,800); AID 488961;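 active = ratio signal rise beyond 5 SD above unstimulated control wells' mean, seen in both duplicate runs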;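 also: plate controls were buffer EC0 wells for no effect and acetylcholine ECmax response for full effect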
An asterisk follows results filed as active; i = inactive; / = not tested or not shown; + = active, no number. Shown are actives, neighbours in structure and some others; about 2.3% of the full set was active somewhere.

SMILES	TRPC4 agonist	TRPC6 act	TRPC6 inhibitor	TRPC4 PAM	TRPC4 block	HEK293 MPD ctr-2	HEK293 MPD ctr 2-2	TRPC4 ctr mod	TRPC4/MOR inh 2	TRPC6 block conf	TRPC6 act conf	others
CCN(CC)CCCN(C(=O)c1cccs1)c1nc(-c2ccc(OC)cc2)cs1	i	i	i	i	i	/	/	/	/	/	/
O=C(Nc1ccc([N+](=O)[O-])cn1)C1CC1	i	i	i	i	i	/	/	/	/	/	/
CCOC(=O)c1ccc(/C=C2/C=C(c3ccccc3)N(c3ccc(Cl)c(C(=O)O)c3)C2=O)cc1	72*	36*	i	i	i	+	i	377%*	i	i	686%*
COc1ccc(N2CCN(S(=O)(=O)CCNC(=O)COc3ccccc3C)CC2)cc1	i	i	-8.5*	i	i	/	/	/	/	i	i	TRPC4 spec 2=i;TRPC4 spec=-8.9%*;HEK293 MPD ctr 2-1=240%*;HEK293 MPD ctr-1=i
CCn1cc(C(=O)OCC(=O)N(C)C2CCS(=O)(=O)C2)c(=O)c2ccc(C)nc21 (centres undefined)	i	i	-5.4*	i	i	-269%*	i	-54%*	i	60%*	i
Cc1nc(NC(=O)CSC2=NCCS2)sc1C(=O)N(C)C	i	i	i	i	i	/	/	/	/	/	/
COC(=O)c1cc(S(=O)(=O)NCC2CCN(Cc3cc(C)ccc3C)CC2)c[nH]1	i	i	i	i	i	/	/	/	/	/	/
O=c1oc2ccccc2c(Nc2ccccc2)c1CN1CCCCC1	i	i	i	i	-7*	/	/	/	/	/	/
O=C1CCC(C(=O)OCC(=O)N2N=C3/C(=C/c4ccccc4)CCCC3C2c2ccccc2)N1 (centres undefined)	i	i	i	i	i	/	/	/	/	/	/
CCCCSc1nc(O)c(Cc2ccccc2)c(=O)[nH]1	i	i	i	i	i	/	/	/	/	/	/
Cc1ccc(S(=O)(=O)/N=C2/NC(=O)/C(=C/c3cc([N+](=O)[O-])ccc3O)S2)cc1	i	62*	i	i	i	390%*	i	66%*	i	i	280%*
CCOC(=O)COc1c(OC)cc(Cl)cc1C1NC(=O)NC(C)=C1C(C)=O (centres undefined)	i	i	i	i	i	/	/	/	/	/	/

High-throughput results deposited in PubChem by Johns Hopkins Ion Channel Center.
